Measurements taken from ChEMBL document CHEMBL4020837, “Identification of Eukaryotic Translation Elongation Factor 1-α 1 Gamendazole-Binding Site for Binding of 3-Hydroxy-4(1 H)-quinolinones as Novel Ligands with Anticancer Activity” (J Med Chem, 2018).
Activity calls are given as the source filed them. The calls are words filed in the database; no cut-off is given here.

Assays:
[1] = molecular target: T1, Elongation factor 1-alpha 1 (Homo sapiens) (UniProt P68104); test: Binding affinity to recombinant human eEF1A1 expressed in HEK293 cells by ITC
T1 sequence (whole entry): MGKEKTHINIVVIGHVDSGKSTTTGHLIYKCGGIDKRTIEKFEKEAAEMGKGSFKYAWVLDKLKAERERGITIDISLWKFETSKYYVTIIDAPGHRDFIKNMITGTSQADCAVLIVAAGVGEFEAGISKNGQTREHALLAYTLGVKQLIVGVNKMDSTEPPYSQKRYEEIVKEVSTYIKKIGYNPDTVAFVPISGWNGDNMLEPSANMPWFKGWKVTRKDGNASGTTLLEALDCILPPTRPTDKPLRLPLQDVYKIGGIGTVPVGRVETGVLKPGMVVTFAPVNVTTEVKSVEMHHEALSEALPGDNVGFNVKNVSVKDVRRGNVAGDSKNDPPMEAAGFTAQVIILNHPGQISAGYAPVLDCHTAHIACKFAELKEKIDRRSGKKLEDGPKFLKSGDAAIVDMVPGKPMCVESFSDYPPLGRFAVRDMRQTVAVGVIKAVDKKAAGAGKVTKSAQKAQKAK
Outline: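 Isothermal titration calorimetry recorded the heat changes on titrating ligand into eEF1A1. Binding enthalpy and association constant (Ka) were derived from the titration profiles.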

A549 [2] = test: Antiproliferative activity against human A549 cells after 72 hrs by MTT assay; format: functional, cell-based; settings: A549, 72 h
U2OS [3] = test: Antiproliferative activity against human U2OS cells after 72 hrs by MTT assay; format: functional, cell-based
CCRF-CEM [4] = test: Antiproliferative activity against human CCRF-CEM cells after 72 hrs by MTT assay; format: functional, cell-based
[5] = Antiproliferative activity against human CEM-DNR-bulk cells after 72 hrs by MTT assay; format: functional, cell-based
HCT-116 = test: Antiproliferative activity against human HCT116 cells after 72 hrs by MTT assay; format: functional, cell-based; settings: HCT-116, 72 h
K562 [6] = test: Antiproliferative activity against human K562 cells after 72 hrs by MTT assay; format: functional, cell-based; settings: K562, 72 h
K562 [7] = test: Antiproliferative activity against taxol resistant human K562 cells after 72 hrs by MTT assay; format: functional, cell-based; settings: K562, 72 h
BJ [8] = test: Antiproliferative activity against human BJ cells after 72 hrs by MTT assay; format: cell-based
K562 [9] = test: Antiproliferative activity against taxol resistant human K562 cells by MTT assay; format: functional, cell-based
CCRF-CEM [10] = test: Antiproliferative activity against human CCRF-CEM cells by MTT assay; format: functional, cell-based
[11] = Antiproliferative activity against human CEM-DNR-bulk cells by MTT assay; format: functional, cell-based
U2OS [12] = test: Antiproliferative activity against human U2OS cells by MTT assay; format: functional, cell-based
K562 [13] = test: Antiproliferative activity against human K562 cells by MTT assay; format: functional, cell-based
A549 [14] = test: Antiproliferative activity against human A549 cells by MTT assay; format: functional, cell-based
BJ [15] = test: Antiproliferative activity against human BJ cells by MTT assay; format: cell-based
[16] = molecular target: T1, Elongation factor 1-alpha 1 (Homo sapiens); test: Binding affinity to eEF1A1 in human CCRF-CEM cells after 30 mins by HPLC-MS based SDS-PAGE analysis; format: cell-based
Outline: (§1)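 Biotinylated 3-HQ ligands (one linked via the quinolinone benzene ring, one via the 2-phenyl ring) were immobilized on streptavidin magnetic beads and incubated with total protein lysate from CCRF-CEM cells. Bound proteins were released, resolved by SDS-PAGE, and identified by mass spectrometry.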

[17] = molecular target: Pyruvate kinase PKM (Homo sapiens) (UniProt P14618); test: Binding affinity to PKM2 in human CCRF-CEM cells after 30 mins by HPLC-MS based SDS-PAGE analysis; format: cell-based; outline: as §1
Pyruvate kinase PKM (Homo sapiens), sequence (P14618 2-531 limits assumed): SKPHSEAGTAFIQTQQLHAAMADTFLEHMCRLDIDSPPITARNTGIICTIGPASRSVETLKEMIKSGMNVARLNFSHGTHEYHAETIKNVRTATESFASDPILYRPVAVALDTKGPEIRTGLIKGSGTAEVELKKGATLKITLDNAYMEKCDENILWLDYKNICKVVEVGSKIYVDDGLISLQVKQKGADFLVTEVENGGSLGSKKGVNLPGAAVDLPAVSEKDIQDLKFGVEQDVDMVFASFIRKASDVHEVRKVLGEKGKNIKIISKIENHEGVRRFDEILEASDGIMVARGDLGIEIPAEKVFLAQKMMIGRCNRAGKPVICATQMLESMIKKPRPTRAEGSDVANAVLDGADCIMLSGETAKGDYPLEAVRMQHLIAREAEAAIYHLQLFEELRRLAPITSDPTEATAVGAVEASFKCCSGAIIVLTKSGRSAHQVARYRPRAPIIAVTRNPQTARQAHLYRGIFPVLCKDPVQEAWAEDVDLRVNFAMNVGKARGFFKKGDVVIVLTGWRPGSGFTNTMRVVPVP

[18] = molecular target: Actin, cytoplasmic 1 (Homo sapiens) (UniProt P60709); test: Binding affinity to beta-actin in human CCRF-CEM cells after 30 mins by HPLC-MS based SDS-PAGE analysis; format: cell-based; outline: as §1
[19] = molecular target: T1, Elongation factor 1-alpha 1 (Homo sapiens); test: Binding affinity to eEF1A1 in human CCRF-CEM cells after 30 mins by Western blot method; format: cell-based
[20] = molecular target: Pyruvate kinase PKM (Homo sapiens) (UniProt P14618); test: Binding affinity to PKM2 in human CCRF-CEM cells after 30 mins by Western blot method; format: cell-based
[21] = molecular target: Actin, cytoplasmic 1 (Homo sapiens) (UniProt P60709); test: Binding affinity to beta-actin in human CCRF-CEM cells after 30 mins by Western blot method; format: cell-based

Row | SMILES | Ka [1] | IC50 (A549 [2]) [µM] | IC50 (U2OS [3]) [µM] | IC50 (CCRF-CEM [4]) [µM] | IC50 [5] [µM] | IC50 (HCT-116) [µM] | IC50 (K562 [6]) [µM] | IC50 (K562 [7]) [µM] | IC50 (BJ [8]) [µM] | further results
1 | O=C(O)c1cc(-c2[nH]c3ccccc3c(=O)c2O)ccc1N1CCOCC1 | 1.03 ×10⁷ /M | 50 | 50 | 49.6 | 50 | 50 | 50 | 50 | 50 | –
2 | NC(=O)c1cc(-c2[nH]c3ccccc3c(=O)c2O)ccc1N1CCOCC1 | 6.8 ×10⁶ /M | 44.4 | 50 | 16.2 | 50 | 30.6 | 50 | 50 | 50 | –
3 | CCN(CC)c1ccc(-c2[nH]c3ccccc3c(=O)c2O)cc1[N+](=O)[O-] | – | – | – | – | – | – | – | – | – | IC50 (K562 [9]): 2.71 µM; IC50 (CCRF-CEM [10]): 1.72 µM; IC50 [11]: 6.75 µM; IC50 (U2OS [12]): 8.57 µM; IC50 (K562 [13]): 0.75 µM; IC50 (A549 [14]): 1.89 µM; IC50 (BJ [15]): 9.73 µM
4 | O=C(O)/C=C/c1nn(Cc2ccc(Cl)cc2Cl)c2cc(C(F)(F)F)ccc12 | 1.27 ×10⁷ /M | – | – | – | – | – | – | – | – | –
5 | NC(=O)c1cc(-c2[nH]c3ccccc3c(=O)c2O)ccc1N1CCCCC1 | 2.9 ×10⁶ /M | 9.96 | 26 | 3.34 | 21.4 | 4.46 | 7.1 | 6.41 | 48.9 | –
6 | O=c1c(O)c(-c2ccc(N3CCCCC3)c([N+](=O)[O-])c2)[nH]c2ccccc12 | – | – | – | – | – | – | – | – | – | IC50 (K562 [9]): 2.02 µM; IC50 (CCRF-CEM [10]): 1.55 µM; IC50 [11]: 3 µM; IC50 (U2OS [12]): 7.51 µM; IC50 (K562 [13]): 0.75 µM; IC50 (A549 [14]): 1.62 µM; IC50 (BJ [15]): 9.83 µM
7 | O=C(O)c1cc(-c2[nH]c3ccccc3c(=O)c2O)ccc1N1CCCCC1 | 2.54 ×10⁶ /M | 50 | 50 | 49.6 | 50 | 50 | 50 | 50 | 50 | –
8 | CCCCCNC(=O)c1ccc2c(=O)c(O)c(-c3ccc(N4CCCCC4)c(C(N)=O)c3)[nH]c2c1 | 5.3 ×10⁶ /M | 1.89 | 0.56 | 1.73 | 8.03 | 0.64 | 2.39 | 32.7 | 10.2 | –
9 | CCNc1ccc(-c2[nH]c3cc(C(=O)NCCOCCOC(=O)CCCC[C@@H]4SC[C@@H]5NC(=O)N[C@@H]54)ccc3c(=O)c2O)cc1[N+](=O)[O-] | – | – | – | – | – | – | – | – | – | Activity [16]: Active; Activity [17]: Active; Activity [18]: Active; Activity [19]: Active; Activity [20]: Active; Activity [21]: Active
10 | NC(=O)c1cc(-c2[nH]c3cc(C(=O)NCc4ccccc4)ccc3c(=O)c2O)ccc1N1CCCCC1 | 1.81 ×10⁷ /M | 3.77 | 0.58 | 1.73 | > 50 | 1.01 | 8.3 | > 50 | > 50 | –
11 | O=c1c(O)c(-c2ccccc2)[nH]c2ccccc12 | inactive | > 50 | 47 | 26.7 | 22.5 | 44.2 | 48 | 27.4 | > 50 | –
12 | CCNc1ccc(-c2[nH]c3ccccc3c(=O)c2O)cc1[N+](=O)[O-] | – | – | – | – | – | – | – | – | – | IC50 (K562 [9]): 1.96 µM; IC50 (CCRF-CEM [10]): 1.42 µM; IC50 [11]: 3.01 µM; IC50 (U2OS [12]): 9.98 µM; IC50 (K562 [13]): 0.66 µM; IC50 (A549 [14]): 0.94 µM; IC50 (BJ [15]): 9.39 µM
13 | O=C1N[C@H]2[C@H](CS[C@H]2CCCCC(=O)OCCOCCOCCOCCOCCOCCOCCOCCOCCOCCNc2ccc(-c3[nH]c4ccccc4c(=O)c3O)cc2[N+](=O)[O-])N1 | – | – | – | – | – | – | – | – | – | Activity [19]: inactive; Activity [20]: inactive; Activity [21]: inactive
